Data reported in article PMC10839117 (Cell chemical biology, 2023).
Entries after “also recorded” stand apart in the source; their conditions may differ. Primed or numbered codes have the meaning given here. Where no end group is shown, it is not given here. [ ]: non-standard residue; d: D form. two‑PEG linker = not defined here; YHJ1039 = not defined here; PEG2′ = two-PEG linker

Assays:
[1] = tested on: NEK9, FAK, CDK4, CDK6, and WEE1; test: Kinase degradation by Western blotting, MOLM-14 cells; format: cell-based, human; details: 24 hours; for kinase degradation activity compared between compounds: Western blot, DB0614 comparison at 1 μM
[2] = cited from earlier work
[3] = molecular target: WEE1-nanoluciferase fusion protein (Homo sapiens, UniProt P30291); test: WEE1 cellular engagement assay; format: cell-based; details: nano-BRET, HEK-293T cells, one hour
Method in brief: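 HEK-293T cells were transiently transfected with a WEE1-nanoluciferase plasmid. The next day they were replated at 8,000 cells/well in phenol red-free DMEM with 4% FBS, together with K-5 tracer and 2 μM MLN4924. After 1 h, DMSO-normalised test compound was added. One hour later, nano-BRET detection reagent was added. The BRET ratio (610/450 nm) was normalised to DMSO wells.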

KLHDC2 = molecular target: T1, KLHDC2 (Homo sapiens, UniProt Q9Y2U9); test: TR-FRET binding assay, KLHDC2
T1 sequence (Q9Y2U9 1-362): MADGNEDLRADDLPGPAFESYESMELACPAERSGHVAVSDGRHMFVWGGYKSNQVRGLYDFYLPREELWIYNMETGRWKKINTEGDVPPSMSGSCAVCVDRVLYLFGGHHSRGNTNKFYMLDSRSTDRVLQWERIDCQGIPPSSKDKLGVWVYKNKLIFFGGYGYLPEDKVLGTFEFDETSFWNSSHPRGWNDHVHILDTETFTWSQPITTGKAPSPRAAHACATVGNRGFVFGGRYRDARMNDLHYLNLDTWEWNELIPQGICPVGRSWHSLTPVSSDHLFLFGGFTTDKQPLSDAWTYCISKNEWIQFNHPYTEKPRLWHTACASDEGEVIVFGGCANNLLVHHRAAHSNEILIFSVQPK

MOLM-14 cells = test: Cell proliferation assay; format: cell-based, human
Method in brief: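 MOLM-14 cells were plated at low density and treated in triplicate or quadruplicate with DMSO-balanced test compound, with or without MLN4924. After 72 h, CellTiter-Glo was added for 10–15 min at room temperature and luminescence was read. Signal was normalised to DMSO-only wells, or to DMSO plus MLN4924 at the matching MLN4924 concentration.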

WEE1 and CDK4 RNA = test: RT-PCR of WEE1 and CDK4 RNA; format: cell-based, human; details: MOLM-14 cells, 1 μM, 24 hours
CDK4 [4] = molecular target: T2, CDK4 (Homo sapiens, UniProt P11802); test: Kinase degradation by Western blotting, CDK4; format: cell-based; details: MOLM-14 cells
Method in brief: (§1)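 MOLM-14 cells (RPMI-1640, 10% FBS, 37°C, 5% CO2) were exposed to test compound for 24 h. Cells were washed in PBS, lysed with protease inhibitors, and equal protein was boiled in SDS sample buffer. Blots were blocked for at least 1 h in TBST/5% milk, then probed with kinase antibodies at 1:1,000 and HRP secondaries at 1:10,000. DC50 was taken from quantitative Western blotting.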

NEK9 = molecular target: T3, NEK9 (Homo sapiens, UniProt Q8TD19); test: Kinase degradation by Western blotting, NEK9; format: cell-based; details: read-out: DC50 NEK9, MOLM-14 cells, 24 hours
T3 sequence (Q8TD19 1-979): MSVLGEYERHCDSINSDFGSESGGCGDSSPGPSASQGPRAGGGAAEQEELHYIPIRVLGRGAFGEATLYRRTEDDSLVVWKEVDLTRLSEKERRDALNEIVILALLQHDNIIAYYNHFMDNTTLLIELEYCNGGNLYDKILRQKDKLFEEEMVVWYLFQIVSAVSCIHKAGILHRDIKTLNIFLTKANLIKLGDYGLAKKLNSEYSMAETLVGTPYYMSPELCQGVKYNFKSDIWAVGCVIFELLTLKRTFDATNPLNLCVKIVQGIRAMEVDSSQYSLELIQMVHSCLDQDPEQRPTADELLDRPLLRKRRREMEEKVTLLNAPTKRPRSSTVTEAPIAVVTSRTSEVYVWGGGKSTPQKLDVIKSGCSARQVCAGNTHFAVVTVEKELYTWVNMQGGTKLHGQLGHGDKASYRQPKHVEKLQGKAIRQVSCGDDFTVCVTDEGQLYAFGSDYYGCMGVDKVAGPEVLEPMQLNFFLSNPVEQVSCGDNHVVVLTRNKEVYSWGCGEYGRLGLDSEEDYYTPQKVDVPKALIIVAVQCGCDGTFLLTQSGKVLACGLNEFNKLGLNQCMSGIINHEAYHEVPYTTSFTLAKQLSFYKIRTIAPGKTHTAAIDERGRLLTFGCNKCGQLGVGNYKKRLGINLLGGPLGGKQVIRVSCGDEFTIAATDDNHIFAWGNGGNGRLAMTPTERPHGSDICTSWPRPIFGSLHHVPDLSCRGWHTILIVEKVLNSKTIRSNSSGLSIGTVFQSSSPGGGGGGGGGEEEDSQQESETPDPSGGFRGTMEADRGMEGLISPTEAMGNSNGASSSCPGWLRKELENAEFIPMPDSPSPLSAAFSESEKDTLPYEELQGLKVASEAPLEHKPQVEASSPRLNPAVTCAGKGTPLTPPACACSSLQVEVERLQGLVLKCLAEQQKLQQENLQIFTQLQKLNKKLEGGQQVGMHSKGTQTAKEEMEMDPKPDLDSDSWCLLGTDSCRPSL
Method in brief: as §1

WEE1 = WEE1 (Homo sapiens, UniProt P30291); test: Kinase degradation by Western blotting, WEE1; format: cell-based; details: MOLM-14 cells
Method in brief: as §1

CDK6 = CDK6 (Homo sapiens, UniProt Q00534); test: Kinase degradation by Western blotting, CDK6; format: cell-based; details: read-out: DC50 CDK6, MOLM-14 cells, 24 hours
Method in brief: as §1

FAK = FAK (Homo sapiens, UniProt Q05397); test: Kinase degradation by Western blotting, FAK; format: cell-based; details: read-out: DC50 FAK, MOLM-14 cells, 24 hours
Method in brief: as §1

CDK4 [5] = molecular target: T2, CDK4; test: HiBiT degradation assay, CDK4; format: cell-based
Method in brief: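 MOLM-14 cells were lentivirally transduced with HiBiT-tagged kinase (GSGS linker, EF1a promoter) and pooled after 1 μg/ml puromycin selection. Cells were pretreated for 2 h with 1 μM MLN4924, then treated with test compound for 6 h in triplicate or quadruplicate. Lytic HiBiT luminescence was normalised to the matching CellTiter-Glo viability signal and to DMSO for each treatment.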

KLHDC2-WEE1 = KLHDC2-WEE1 (Homo sapiens, UniProt P30291+Q9Y2U9); test: GST pulldown assay with purified KLHDC2 and WEE1 proteins; format: binding
Method in brief: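 Purified proteins were His6-GST-KLHDC2 (propeller domain, residues 1-362, lacking the autoinhibitory C-terminus; E. coli-expressed) and the WEE1 kinase domain with its tag removed by TEV. They were incubated with DMSO or test compound for 1 h on ice in 20 mM Tris-HCl pH 8.5, 150 mM NaCl, 1 mM TCEP, 0.05% NP-40 substitute. Glutathione-agarose was added for 1 h at 4°C, followed by three washes. Bound material was analysed by SDS-PAGE.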

WEE1 and CDK4 = test: Kinase degradation by Western blotting in a panel of cancer cell lines; format: cell-based, human; details: 1 μM
Method in brief: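 Cancer cell lines were grown in RPMI-1640 (MOLM-14, MV-4-11, MOLT-4, DLD1, K562, SW480, MDA-MB-231, MCF7), EMEM (Detroit 551) or DMEM (GIST-T1, Hs27), each with 10% FBS and 1% pen-strep at 37°C, 5% CO2. Cells were treated with test compound, washed in PBS and lysed with protease inhibitors. Equal protein was blotted; membranes were blocked in TBST/5% milk, then probed with primaries at 1:1,000 and HRP secondaries at 1:10,000.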

[6] = molecular target: WEE1 kinase domain (residues 290-576) (Homo sapiens, UniProt P30291); test: HiBiT degradation assay, WEE1 kinase domain; format: cell-based
Method in brief: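 Pooled selected cells, checked for kinase expression by lytic HiBiT, grown with 10% FBS and 1% penicillin-streptomycin at 37°C, 5% CO2. Cells were dispensed and treated in triplicate or quadruplicate with DMSO balanced, then lysed for HiBiT luminescence after 6 h. For the MLN4924 arm, cells were pretreated 2 h with 1 μM MLN4924. HiBiT signal was normalized to CellTiter-Glo viability per matching condition and to DMSO.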

[7] = molecular target: T4, His6-GST-KLHDC2 (residues 1-362, propellor domain, lacking the autoinhibitory C-terminus) (UniProt Q9Y2U9 1-362); test: AlphaScreen or HTRF
T4 sequence (looked up): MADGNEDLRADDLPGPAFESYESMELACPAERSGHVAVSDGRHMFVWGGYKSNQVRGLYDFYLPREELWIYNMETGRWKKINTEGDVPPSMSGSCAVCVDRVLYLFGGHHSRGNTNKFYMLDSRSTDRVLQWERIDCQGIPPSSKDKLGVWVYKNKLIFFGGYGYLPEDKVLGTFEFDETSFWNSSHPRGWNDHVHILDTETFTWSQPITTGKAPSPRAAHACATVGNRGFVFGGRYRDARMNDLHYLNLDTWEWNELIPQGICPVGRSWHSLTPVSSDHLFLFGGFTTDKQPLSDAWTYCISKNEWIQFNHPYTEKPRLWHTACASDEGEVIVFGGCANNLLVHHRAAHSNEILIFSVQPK

[8] = 1 μM MLN4924 two hours, then six-hour experiment

T2 sequence (P11802 whole entry): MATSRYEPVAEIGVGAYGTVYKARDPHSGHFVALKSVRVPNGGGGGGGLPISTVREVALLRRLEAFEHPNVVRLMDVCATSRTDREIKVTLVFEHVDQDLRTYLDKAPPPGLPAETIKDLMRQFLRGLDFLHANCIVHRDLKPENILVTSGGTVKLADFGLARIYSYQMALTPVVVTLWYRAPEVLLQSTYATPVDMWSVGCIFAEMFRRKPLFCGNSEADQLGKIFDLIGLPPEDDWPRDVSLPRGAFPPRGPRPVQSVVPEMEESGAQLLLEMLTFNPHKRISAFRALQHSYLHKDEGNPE
Sequence of WEE1 kinase domain (residues 290-576) (P30291 290-576): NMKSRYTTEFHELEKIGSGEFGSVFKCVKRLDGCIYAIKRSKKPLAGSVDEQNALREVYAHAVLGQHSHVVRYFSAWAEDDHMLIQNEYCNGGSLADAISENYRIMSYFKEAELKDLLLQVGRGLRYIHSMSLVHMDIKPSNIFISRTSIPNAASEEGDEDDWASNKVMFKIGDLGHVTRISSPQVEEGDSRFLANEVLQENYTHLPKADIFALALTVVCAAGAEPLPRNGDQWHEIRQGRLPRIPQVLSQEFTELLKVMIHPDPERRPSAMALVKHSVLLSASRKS
Sequence of WEE1-nanoluciferase fusion protein (P30291 whole entry, the tested form may be a part): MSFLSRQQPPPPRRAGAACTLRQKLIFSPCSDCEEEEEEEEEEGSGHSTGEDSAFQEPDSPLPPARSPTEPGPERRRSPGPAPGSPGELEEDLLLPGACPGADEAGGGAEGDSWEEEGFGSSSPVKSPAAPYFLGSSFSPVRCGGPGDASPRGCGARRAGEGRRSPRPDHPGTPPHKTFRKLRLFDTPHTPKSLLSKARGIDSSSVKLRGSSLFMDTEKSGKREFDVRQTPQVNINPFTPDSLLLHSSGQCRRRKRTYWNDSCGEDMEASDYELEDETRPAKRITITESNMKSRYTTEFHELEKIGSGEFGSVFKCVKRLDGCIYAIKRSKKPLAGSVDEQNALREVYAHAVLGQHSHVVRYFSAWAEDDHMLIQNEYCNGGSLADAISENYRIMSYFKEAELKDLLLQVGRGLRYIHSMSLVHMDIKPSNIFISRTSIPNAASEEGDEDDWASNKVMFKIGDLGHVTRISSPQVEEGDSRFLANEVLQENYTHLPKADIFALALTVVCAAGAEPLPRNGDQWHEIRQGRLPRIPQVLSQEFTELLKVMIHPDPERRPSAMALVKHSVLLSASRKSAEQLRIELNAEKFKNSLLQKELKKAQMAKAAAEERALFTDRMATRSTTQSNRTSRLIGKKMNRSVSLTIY
Sequence of WEE1 (P30291 whole entry): as the sequence (P30291 whole entry, the tested form may be a part) above
Sequence of CDK6 (Q00534 whole entry): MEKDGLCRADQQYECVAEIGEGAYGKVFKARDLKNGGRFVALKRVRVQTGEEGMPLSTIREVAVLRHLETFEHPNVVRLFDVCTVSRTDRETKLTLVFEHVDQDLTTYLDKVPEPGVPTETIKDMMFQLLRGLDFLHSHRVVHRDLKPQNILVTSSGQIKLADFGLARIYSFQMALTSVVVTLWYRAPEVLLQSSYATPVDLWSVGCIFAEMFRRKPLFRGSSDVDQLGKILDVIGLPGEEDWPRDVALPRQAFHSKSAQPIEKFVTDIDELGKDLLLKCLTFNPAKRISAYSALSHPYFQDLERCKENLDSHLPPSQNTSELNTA
Sequence of FAK (Q05397 whole entry): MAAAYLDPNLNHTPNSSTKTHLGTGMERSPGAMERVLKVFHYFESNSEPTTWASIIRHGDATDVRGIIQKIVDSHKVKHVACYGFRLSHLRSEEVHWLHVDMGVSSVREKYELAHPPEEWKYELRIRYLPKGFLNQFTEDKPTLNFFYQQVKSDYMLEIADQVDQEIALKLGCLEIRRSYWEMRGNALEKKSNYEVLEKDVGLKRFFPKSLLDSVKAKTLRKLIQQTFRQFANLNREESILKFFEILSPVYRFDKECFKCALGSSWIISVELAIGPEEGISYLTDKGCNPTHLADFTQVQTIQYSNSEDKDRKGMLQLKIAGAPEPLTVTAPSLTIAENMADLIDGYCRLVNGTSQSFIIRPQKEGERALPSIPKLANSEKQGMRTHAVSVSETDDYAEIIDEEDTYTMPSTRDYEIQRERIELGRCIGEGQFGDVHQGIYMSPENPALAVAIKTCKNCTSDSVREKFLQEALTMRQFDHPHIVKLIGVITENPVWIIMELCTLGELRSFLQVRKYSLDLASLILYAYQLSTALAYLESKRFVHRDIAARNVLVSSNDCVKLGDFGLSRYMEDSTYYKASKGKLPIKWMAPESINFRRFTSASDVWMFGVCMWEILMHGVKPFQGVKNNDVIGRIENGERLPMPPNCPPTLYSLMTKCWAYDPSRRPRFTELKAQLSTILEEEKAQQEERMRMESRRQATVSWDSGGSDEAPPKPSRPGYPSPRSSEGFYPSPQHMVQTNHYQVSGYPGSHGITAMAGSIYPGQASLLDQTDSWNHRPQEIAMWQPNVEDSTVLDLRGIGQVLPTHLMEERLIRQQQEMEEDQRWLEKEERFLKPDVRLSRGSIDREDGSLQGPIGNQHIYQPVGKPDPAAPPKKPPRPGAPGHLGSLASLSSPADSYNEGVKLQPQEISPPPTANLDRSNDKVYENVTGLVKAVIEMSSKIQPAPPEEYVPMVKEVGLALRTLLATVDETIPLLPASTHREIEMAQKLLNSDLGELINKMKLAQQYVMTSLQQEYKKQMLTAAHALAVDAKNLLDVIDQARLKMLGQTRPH
Sequence of KLHDC2-WEE1 (P30291 299-569 limits assumed, one chain of several): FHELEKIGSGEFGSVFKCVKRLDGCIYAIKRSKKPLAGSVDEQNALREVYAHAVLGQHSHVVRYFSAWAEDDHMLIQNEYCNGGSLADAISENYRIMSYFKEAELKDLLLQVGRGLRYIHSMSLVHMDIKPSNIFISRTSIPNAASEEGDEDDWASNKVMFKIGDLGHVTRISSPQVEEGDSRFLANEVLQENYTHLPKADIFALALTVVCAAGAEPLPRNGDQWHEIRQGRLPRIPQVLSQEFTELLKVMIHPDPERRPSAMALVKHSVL

For `CS(=O)(=O)Nc1cccc(-c2csc3cnc(Nc4ccc(N5CCN(CCCCCOc6cccc7c6C(=O)N(C6CCC(=O)NC6=O)C7=O)CC5)cc4)nc23)c1` (centres unmarked) [DB0614, reference compound], the “kinase degradation activity compared between compounds” value [1] is given as “more effective kinase degrader than KYH1872 (26)” and the cytotoxicity [2] is given as “cytotoxic”.

For `C=CCn1c(=O)c2cnc(Nc3ccc(N4CCN(C)CC4)cc3)nc2n1-c1cccc(C(C)(C)O)n1` [AZD1775, reference compound], the “WEE1 target engagement (in words)” value ([3]; YHJ1039 versus AZD1775) was “comparable”.

In the case of “KYH2011 (27): identical to KYH1872 (26) except reversed methionine stereocenter, PPP(D-Met)AGG ({YHJ1039-PEG2′}-PPP[dM]AGG; reading uncertain; also: printed as PPP(D-Met)AGG)”, the Kd (KLHDC2; read-out: KLHDC2 binding (KD), TR-FRET, FITC-PPPMAGG probe, His6-GST-KLHDC2) is reported as 155 nM and the “inhibition of cell proliferation (in words)” value (MOLM-14 cells; MOLM-14 cells, 72 hours) is reported as “did not cause kinase degradation or inhibit cell proliferation”.

With “KYH1872 (26): two-PEG linker connects YHJ1039 with a seven amino acid SelK peptide (PPPMAGG) ({YHJ1039-two‑PEG linker}-PPPMAGG; reading uncertain)” the “WEE1 and CDK4 RNA levels” value (WEE1 and CDK4 RNA) was “not changed”, the “kinase degradation (Western blot, in words)” value ([1]; KYH1872 at 1 and 10 μM) was “induced the degradation” and the “kinase degradation activity compared between compounds” value [1] was “slightly improved degradation activity when compared with KYH1886 (25)”. For the same molecule, the DC50 (CDK4 [4]; read-out: DC50 CDK4, Western blotting, 24 hours) was 457 nM, the “time at which CDK4 degradation was observable” value (CDK4 [4]; time course Western blot) was 12 h and the DC50 (NEK9) was 1000 nM. The DC50 (WEE1; read-out: DC50 WEE1, Western blotting, 24 hours) was 302 nM, the “time at which WEE1 degradation was observable” value (WEE1; time course Western blot) was 12 h and the “KLHDC2 binding (in words)” value (KLHDC2; biochemical binding assay, limit of detection ~2 nM) was “binds to the KLHDC2 protein; also recorded: tighter than the limit of detection”. For the same molecule, the DC50 (CDK6) was 1070 nM, the DC50 (FAK) was 933 nM and the “WEE1 engagement, fold less efficient than ZNL-02-096” value ([3]; MLN4924 pretreated) was ~ 300 fold. For the same molecule, the “CDK4 degradation after MLN4924 pretreatment (HiBiT)” value (CDK4 [5]; [8]) was “prevented WEE1 and CDK4 degradation”, the “Dmax CDK4 (HiBiT)” value (CDK4 [5]; maximum total fraction of the target degraded, given as a fraction, MOLM-14 cells, six hours) was 0.32 and the “induced KLHDC2-WEE1 binding” value (KLHDC2-WEE1) was “can induce between KLHDC2-WEE1 binding”. The “WEE1 and CDK4 degradation in MOLM-14 and MV4-11 cells” value (WEE1 and CDK4) was “displayed WEE1 and CDK4 degradation”, the “effect on cell proliferation with MLN4924 co-treatment” value (MOLM-14 cells; co-treatment with increasing concentrations of MLN4924) was “blunted the negative effect” and the EC50 (MOLM-14 cells; read-out: Cell viability (EC50), MOLM-14 cells, 72 hours after treatment) was 1060 nM. For the same molecule, the “WEE1 degradation after MLN4924 pretreatment (HiBiT)” value [6, 8] was “prevented WEE1 and CDK4 degradation” and the “DC50 WEE1-KD (HiBiT)” value ([6]; MOLM-14 cells, six hours, n.d. = not determined (no degradation)) was 1,290 nM.

B1: KYH1872 (26) (peptide)
peptide: {YHJ1039-two‑PEG linker}-PPPMAGG
modifications: reading uncertain
Work on B1 yielded a Kd [7] of under 2 nM.
